IEC-6 cytotox: kills IEC-6 intestinal cells in KLF5 counter-screen; IEC-6 cytotoxicity, luminescence viability; inhibition, % at 5 µM; hit rate 0.78% among 290,000; in the data active = inhibition above about 22%;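 note: 0% = plate median of test compound wells and 100% = cytotoxic reference compound wells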
MT stabilize HCS: stabilizes microtubules in HeLa cells | % tubulin-high responders, % at 10 µM | AID 2205 | hit rate 0.83% among 200,000 | HeLa tubulin immunostaining HCS, 24 h; share of cells brighter than vehicle mean+2SD;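 active = plate Z-score above 3 for both tubulin-high and condensed-nucleus cell shares, with cell loss under 80%, at 10 µM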;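 note: anti alpha tubulin signal scored within the nucleus-defined area of each cell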
BaF3 tox: counter-screen for JAK2V617F inhibitors: parental Ba/F3 viability inhibitors; CellTiter-Glo ATP luminescence; inhibition, % at 5.6 µM; hit rate 1.1% among 220,000; AID 1486;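 active = inhibition above a per-campaign cutoff, the mean inhibition of all tested compounds plus 3 SD, cut at about 27% in these data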;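 note: 0% = DMSO wells and 100% = JAK Inhibitor I control wells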
Ba/F3 V617F tox: reduce viability of Ba/F3 cells dependent on JAK2V617F. AID 1446. hit rate 1.1% among 220,000. inhibition, % at 5.6 µM. Ba/F3 EpoR-JAK2V617F viability, ATP luminescence;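 active = inhibition above the campaign mean plus 3 SD over all tested compounds, cut at about 24% in these data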;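 note: cytokine-independent growth of Ba/F3 cells driven by EpoR plus mutant JAK2; 0% = DMSO-treated cells and 100% = JAK inhibitor I control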
bCat nuc transl: beta-catenin nuclear translocation modulation; hit rate 0.3% among 190,000; HeLa beta-catenin nuclear translocation, immunofluorescence imaging; nuclear translocation activity, % at 5 µM;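 active = nuclear translocation activity above 50% at 5 µM, with a well cell count of 50 or more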;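 note: per-cell ratio of nuclear to cytoplasmic median beta-catenin stain intensity; plate controls were DMSO negative control for no effect and GSK-3 inhibitor IX positive control for full effect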
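System: Human HeLa cells, endogenous beta-catenin | Compound dosing: 5 µM primary, 0.02–20 µM confirmation | Timing: 24 h compound exposure at 37°C, 5% CO2 | Measured by: Fluorescence imaging of beta-catenin antibody stain plus DAPI | Read-out basis: % activation of per-cell nuclear versus cytoplasmic median beta-catenin signal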
APP transl inh: APP translation inhibition. inhibition, % at 2 µM. hit rate 0.82% among 190,000. AID 1285. SH-SY5Y APP 5'UTR-luciferase reporter, luminescence;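 active = inhibition above a set limit, derived from the sample mean plus 3 SD, cut at about 45% in these data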
Numbers without * were called inactive. Compounds with a hit are over-represented: about 2.2% of the library has one in this group of screens.

How did CC1(C)CC(=O)C(C(=S)Nc2ccccc2)=C(NCCN2CCOCC2)C1 do in these assays?
IEC-6 cytotox: -5.6; MT stabilize HCS: 1.8; BaF3 tox: 34.7*; Ba/F3 V617F tox: 0.1; bCat nuc transl: -1.4; APP transl inh: -5.8

What do the screens show for `O=C1OC(Nc2nc(-c3ccc(F)cc3)cs2)c2ccccc21` (centres undefined)?
IEC-6 cytotox: 17.6

Results for Fc1ccc2[nH]c3c(N4CCc5ccccc5C4)ncnc3c2c1 ?
IEC-6 cytotox: 12.4; BaF3 tox: 55.1*; Ba/F3 V617F tox: 43.7*; bCat nuc transl: 3.4

Results for COc1ccc(NC(=O)CCNS(=O)(=O)c2cccc3nsnc23)cc1OC ?
IEC-6 cytotox: -2.6; MT stabilize HCS: 4.5; BaF3 tox: 4.8; Ba/F3 V617F tox: -1.6; bCat nuc transl: -1.4; APP transl inh: 4.4

Results for NS(=O)(=O)c1ccc(CCNC(=O)c2ccccc2F)cc1 ?
IEC-6 cytotox: -5.0; MT stabilize HCS: 5.4; BaF3 tox: 0.2; Ba/F3 V617F tox: -4.4; bCat nuc transl: -3.9; APP transl inh: 5.8

What do the screens show for `CCC(CO)[n+]1c(C)cc(/C=C2\Sc3ccccc3N2Cc2ccccc2)cc1C` (centres undefined)?
IEC-6 cytotox: 4.5; MT stabilize HCS: 5.9; BaF3 tox: 61.2*; Ba/F3 V617F tox: 68.5*; bCat nuc transl: 16.5; APP transl inh: -12.0

What do the screens show for `O=C(NCC(=O)N(c1ccccc1F)C(C(=O)NC1CCCC1)c1cccnc1)c1ccco1` (centres undefined)?
IEC-6 cytotox: 4.4

How did CC(=O)c1ccc(OCC(C)C)c(CC(C(N)=O)C(N)=O)c1 do in these assays?
IEC-6 cytotox: -5.8; MT stabilize HCS: 1.9; BaF3 tox: 6.4; Ba/F3 V617F tox: 0.0; bCat nuc transl: -1.3; APP transl inh: -4.3

How did CC[n+]1c(/C=C2\C=C(C)CC(C)C2)sc2ccccc21 (centres undefined) do in these assays?
IEC-6 cytotox: -1.3; MT stabilize HCS: 1.5; BaF3 tox: 62.7*; Ba/F3 V617F tox: 62.7*; bCat nuc transl: 5.9; APP transl inh: 5.1

Results for CCOC(=O)c1c(NC(=O)CN2CCN(C)CC2)sc(C(=O)Nc2ccccc2)c1C ?
IEC-6 cytotox: -4.5; MT stabilize HCS: 35.7*; BaF3 tox: 7.3; Ba/F3 V617F tox: 6.3; bCat nuc transl: -1.1; APP transl inh: -16.4

How did COCc1cc(C)nc(OCC(=O)N/N=C/c2cc(C)n(-c3c(C)cccc3C)c2C)c1C#N do in these assays?
IEC-6 cytotox: -5.6; MT stabilize HCS: 13.0; BaF3 tox: 4.6; Ba/F3 V617F tox: -2.5; APP transl inh: 57.4*

What do the screens show for `O=C(c1ccc2c(c1)OCO2)N1CCCc2ccccc21`?
IEC-6 cytotox: 6.6; MT stabilize HCS: 4.9; BaF3 tox: 8.3; Ba/F3 V617F tox: 7.0; bCat nuc transl: -0.5; APP transl inh: -25.7

How did CCOc1ccc(N2C(N)=NC(N)=NC2(C)C)cc1 do in these assays?
IEC-6 cytotox: -4.0; MT stabilize HCS: 3.3; BaF3 tox: 98.4*; Ba/F3 V617F tox: 94.2*; bCat nuc transl: 1.5; APP transl inh: 5.5

How did COc1cc(C(=O)Oc2ccccc2/C=N/NC(=O)c2ccc(Cl)cc2)cc(OC)c1OC do in these assays?
IEC-6 cytotox: 9.9; MT stabilize HCS: 2.2; BaF3 tox: 8.7; Ba/F3 V617F tox: -1.8; bCat nuc transl: -4.3; APP transl inh: 39.9

How did COc1ccc(Cc2nnc(NC(=O)c3ccccc3C)s2)cc1 do in these assays?
IEC-6 cytotox: 1.6

What do the screens show for `CCCC[n+]1ccn(-c2nc3c([N+](=O)[O-])cccc3n2C)c1`?
IEC-6 cytotox: -7.5

How did Cc1ccc(O)c(-c2cc(-c3cccc(Br)c3)n[nH]2)c1 do in these assays?
IEC-6 cytotox: -9.4; MT stabilize HCS: 17.7*; BaF3 tox: 5.0; Ba/F3 V617F tox: -4.0; bCat nuc transl: 0.5; APP transl inh: -32.7

How did COC(=O)Cn1ncc2c3ccccc3n(C)c2c1=O do in these assays?
IEC-6 cytotox: -6.6; MT stabilize HCS: 2.1; BaF3 tox: 90.2*; Ba/F3 V617F tox: -0.1; bCat nuc transl: -1.7; APP transl inh: -9.8

What do the screens show for `CC1(C)C(C=C(Cl)Cl)C1C(=O)Nc1ccc(S(=O)(=O)Nc2ncccn2)cc1` (centres undefined)?
IEC-6 cytotox: 2.0

How did Cc1noc(/C=C/c2nn(C)cc2Cl)c1[N+](=O)[O-] do in these assays?
IEC-6 cytotox: -0.1; BaF3 tox: 0.6; Ba/F3 V617F tox: -4.0; bCat nuc transl: -0.7

How did O=C(Nc1ccc2c(c1)OCCO2)c1cccc2nc3ccccc3nc12 do in these assays?
IEC-6 cytotox: 1.0; MT stabilize HCS: 2.3; BaF3 tox: 2.3; Ba/F3 V617F tox: -2.0; bCat nuc transl: -0.4; APP transl inh: 45.7*

How did Cc1cc(C)c2c(c1)-c1c(ssc1=S)C(C)(C)N2C(=O)CSc1nncn1C do in these assays?
IEC-6 cytotox: 10.8; MT stabilize HCS: 18.3*; BaF3 tox: 4.1; Ba/F3 V617F tox: -0.3; bCat nuc transl: -0.6; APP transl inh: 2.2

How did COc1ccc(C2=CC(=O)C=CC2=O)cc1 do in these assays?
IEC-6 cytotox: -3.7; BaF3 tox: -8.7; Ba/F3 V617F tox: 0.4; bCat nuc transl: 1.4; APP transl inh: 47.9*

What do the screens show for `CCCCCCCC1CC(CSc2ncn[nH]2)OC1=O` (centres undefined)?
IEC-6 cytotox: 4.6; MT stabilize HCS: 3.7; BaF3 tox: -0.4; Ba/F3 V617F tox: -0.5; bCat nuc transl: -3.3; APP transl inh: 49.4*

What do the screens show for `O=S(=O)(c1cc(Cl)ccc1Cl)N1CCc2ccccc21`?
IEC-6 cytotox: 7.6

Results for O=C(CSc1nc(-c2ccco2)cc(C(F)(F)F)n1)Nc1ccc(C(=O)N2CCOCC2)cc1 ?
IEC-6 cytotox: 0.9; MT stabilize HCS: 2.7; BaF3 tox: 0.1; Ba/F3 V617F tox: -2.1; bCat nuc transl: -5.4; APP transl inh: -6.3

How did CC(=O)N1c2ccc(Cl)cc2C2C=CCC2C1c1cccc2ccccc12 (centres undefined) do in these assays?
IEC-6 cytotox: 0.9; MT stabilize HCS: 12.2*; BaF3 tox: 2.9; Ba/F3 V617F tox: -3.1; bCat nuc transl: 81.9*; APP transl inh: 9.9

How did CC(C)N(CCNC(=O)c1nn(Cc2ccccc2)c(=O)c2ccccc12)C(C)C do in these assays?
IEC-6 cytotox: 6.0

Results for Cc1cccc(C)c1OCc1cc(C(=O)N2CCN(c3ccc(F)cc3)CC2)no1 ?
IEC-6 cytotox: -5.6

How did Cc1ccc(NC(=S)NNC(=S)Nc2ccc(C)cc2C)cc1 do in these assays?
IEC-6 cytotox: 5.8; MT stabilize HCS: 9.8*; BaF3 tox: 29.9*; Ba/F3 V617F tox: 81.5*; bCat nuc transl: 52.4*; APP transl inh: 92.5*

Results for Oc1ccc(N=Nc2c(O)ccc3ccccc23)cc1 ?
IEC-6 cytotox: 11.6; MT stabilize HCS: 1.8; BaF3 tox: 42.4*; Ba/F3 V617F tox: 19.9; bCat nuc transl: -0.2; APP transl inh: -21.9

What do the screens show for `C=CCN(CC(=O)NCC1CCCO1)C(=O)CCC(=O)Nc1cc(C)on1` (centres undefined)?
IEC-6 cytotox: -0.6; MT stabilize HCS: 2.9; BaF3 tox: 92.9*; Ba/F3 V617F tox: -4.0; bCat nuc transl: -4.9; APP transl inh: 0.6

What do the screens show for `COc1cccc(-c2csc(N3CCN(C(=S)Nc4ccccc4)CC3)n2)c1`?
IEC-6 cytotox: 5.4; MT stabilize HCS: 2.1; BaF3 tox: 10.3; Ba/F3 V617F tox: 1.8; bCat nuc transl: -2.4; APP transl inh: -23.2
